# RanGTP-Impb inh: inhibitors of RanGTP-importin-beta interaction, primary screen, biochemical, FRET, CFP-Ran, YFP-importin-beta, homogeneous | cell-free CFP-Ran/YFP-importin-beta FRET ratio | inhibition, % (concentration not given with the values) | hit rate 1.1% among 300,000 | AID 2216, 2009;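 active means more than half of the replicate wells show a fall in the fluorescence ratio signal beyond about 16%, limit read from the data, passing the limit was not always enough; inconclusive means exactly half of the replicate wells pass the set limit; inactive means fewer than half of replicates pass the limit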;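 further: 0% = DMSO wells and 100% = Ran loaded with GDP instead of GTP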
# Runt-CBFb FRET: inhibitors of RUNX1 Runt–CBFb binding, primary screen, biochemical, FRET, Cerulean-Runt, Venus-CBFb, uHTS; Cerulean-Runt/Venus-CBFb FRET ratio 530/480, 1 h; inhibition, % at 20 µM; hit rate 0.46% among 220,000;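 active means inhibition over about 50% at 20 µM in the single-dose screen, limit read from the data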;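 further: 0% = DMSO wells and 100% = excess unlabeled CBFb competitor control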
#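 Buffer or medium: Tris pH 7.5 buffer with BSA. Assay system: Cerulean-labeled Runt domain protein. Amount: each fluorescent fusion protein 100 nM. Read-out basis: loss of energy transfer signal. Incubation: 1 h compound exposure, room temperature. Probe or stimulus: Venus-CBFb binding partner, 100 nM. Detection: FRET, excitation 422 nm, emission at 530 and 480 nm.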
# MEX-5 binding: MEX-5 zinc finger RNA-binding disruptors – biochemical, C. elegans, fluorescence polarization, MLPCN library, primary screen; Zinc finger protein mex-5 (Caenorhabditis elegans), Q9XUB2; MEX-5/FITC-TCR2 RNA binding; stronger effect = lower value; activity score (negative = inhibition of binding), % at 10 µM; hit rate 0.38% among 300,000; AID 1832, 2009;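 active means inhibition past about -25% in most replicates, and total fluorescence under double the plate's negative control median, limit read from the data; inconclusive means replicates evenly split on the limit, or fluorescence at least double controls; inactive means too little inhibition in most replicates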;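 further: 0% = DMSO and -100% = 5 µM competing unlabeled TCR2 RNA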
# Target sequence (Q9XUB2 whole entry, looked up): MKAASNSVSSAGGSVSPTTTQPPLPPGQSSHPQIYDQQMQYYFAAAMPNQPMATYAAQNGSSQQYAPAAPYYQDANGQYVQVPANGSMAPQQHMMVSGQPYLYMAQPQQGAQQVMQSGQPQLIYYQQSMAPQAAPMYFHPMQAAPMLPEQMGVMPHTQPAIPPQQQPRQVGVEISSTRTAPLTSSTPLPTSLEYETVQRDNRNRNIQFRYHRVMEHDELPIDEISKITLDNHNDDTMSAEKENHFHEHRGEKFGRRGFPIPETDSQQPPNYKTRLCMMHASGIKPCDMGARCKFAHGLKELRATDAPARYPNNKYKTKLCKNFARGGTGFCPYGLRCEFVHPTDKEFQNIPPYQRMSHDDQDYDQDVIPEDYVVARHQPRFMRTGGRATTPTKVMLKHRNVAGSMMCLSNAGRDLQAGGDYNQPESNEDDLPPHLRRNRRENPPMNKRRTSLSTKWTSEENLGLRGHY
# proKLK7 act: proKLK7 zymogen activators, primary screen, biochemical, fluorescence intensity; purified proKLK7, EDANS-DABCYL substrate fluorescence; 100% is mature enzyme control, 0% vehicle; activation, % at 7 µM; hit rate 0.9% among 370,000;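 active means activation above the mean of all tested compounds plus 3 SD, computed per campaign excluding outliers beyond control limits, cut at about 13% in these data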
# Target sequence (P49862 whole entry, looked up): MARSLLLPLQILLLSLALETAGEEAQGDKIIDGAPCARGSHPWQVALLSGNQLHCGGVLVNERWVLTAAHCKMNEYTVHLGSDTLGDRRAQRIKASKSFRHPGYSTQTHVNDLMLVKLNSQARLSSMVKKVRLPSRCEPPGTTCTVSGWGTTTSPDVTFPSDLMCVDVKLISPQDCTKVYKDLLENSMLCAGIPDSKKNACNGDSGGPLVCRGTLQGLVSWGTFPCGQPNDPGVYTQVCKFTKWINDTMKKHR
# Runt-SMMHC FRET: inhibitors of RUNX1 Runt–CBFb-SMMHC binding, primary screen, biochemical, FRET, Cerulean-Runt, Venus-CBFb-SMMHC, uHTS; Runt-related transcription factor 1 (Homo sapiens) + Core-binding factor subunit beta …; Cerulean-Runt/Venus-CBFb-SMMHC FRET ratio 530/480, 1 h; inhibition, % at 20 µM; hit rate 0.74% among 220,000; AID 1434, 2008;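 active means mean inhibition across duplicate retests at 20 µM reaching about 50%, limit read from the data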;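 further: 0% = DMSO wells and 100% = wells with excess untagged CBFb-SMMHC; inhibitors lower the FRET ratio by blocking Runt binding to CBFb-SMMHC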
# YIC counter: YIC intramolecular FRET probe signal interference, dose response, counter-screen for RanGTP-importin-beta inhibitor project, biochemical, fluorescence FRET; IC50, µM; hit rate 40% among 1,000; Purified YIC probe, intramolecular FRET ratio YFP/CFP; shares compounds with RanGTP-Impb inh;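 active means fitted half-maximal inhibitory concentration no more than tenfold above the top dose tested; inconclusive means flat fit with 30 to 70% activity, or poor fit; inactive means half-maximal concentration beyond tenfold above the top dose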
# An asterisk follows results filed as active; ? = inconclusive; nt = no result shown. A selection: hits, their analogues and other compounds. The true share with any hit is near 2.1%.
SMILES,RanGTP-Impb inh,Runt-CBFb FRET,MEX-5 binding,proKLK7 act,Runt-SMMHC FRET,YIC counter
COC(=O)CCC(=O)OC1(C)C(=O)C=C2C=C(C3CC3)N(Cc3ccc(OC)cc3)C=C2C1=O (centres undefined),20.2*,16.8,-15.7,0.4,20.9,19.5*
CCOC(=O)/C(=N\Nc1ncnc2ccccc12)c1ccc(C)cc1,5.2,nt,-0.5,-0.8,nt,nt
CC1(C)CC(=O)C=C(Nc2ccccc2O)C1,16.3*,-0.4,-1.7,0.7,0.5,>50
CC(NC(=O)CN(C)S(=O)(=O)c1ccc(Br)s1)c1ccccc1 (centres undefined),-2.3,nt,1.3,0.2,nt,nt
CC(=O)Nc1cc(C(=O)N(C)Cc2ccco2)ccc1Sc1ccc(Cl)cc1,17.5*,-0.8,1.7,0.7,-1.9,>50
CC1=NN(C(=O)Cn2nc([N+](=O)[O-])cc2C)C(O)(C(F)(F)F)C1 (centres undefined),18.0*,-0.1,-1.0,-0.3,-0.6,>50
Cc1ccc(S(=O)(=O)N2CCCCC2)cc1NC(=O)Cn1cc(C(F)(F)F)ccc1=O,nt,nt,nt,0.2,nt,nt
Cc1ccc(CNC(=S)Nc2ccc3c(c2)c(=O)n(C)n3Cc2cccc(C(F)(F)F)c2)cc1,nt,nt,nt,2.1,nt,nt
CC1(C(=O)O)C=CCN1C(=O)c1ccccc1 (centres undefined),19.2*,-1.9,1.5,0.4,-0.9,>50
O=S1(=O)c2ccc(N3CCCC3)cc2Oc2ccccc2CN1Cc1cn(Cc2ccccc2C(F)(F)F)nn1,nt,nt,nt,-0.4,nt,nt
N#CC1=C(N)SC(N)=C(C#N)C1c1cccc(O)c1,21.7*,23.3,4.2,0.7,31.5,>50
CCOC(=O)c1c(NC(=O)CSc2nnc3c(n2)[nH]c2ccccc23)sc2c1CCN(C)C2,24.1*,nt,0.2,-0.1,nt,>50
CCc1ccc(C(=O)CSc2ncn[nH]2)cc1,17.9*,0.8,6.4,0.1,-3.1,>50
CSc1c2c([nH]c(=O)c1C#N)-c1ccccc1CC2,nt,nt,nt,-0.2,nt,nt
Cc1ccc(C(=O)/C=C/NNC(=O)c2ccccc2O)cc1,-3.2,nt,-4.1,0.8,nt,nt
Cc1ccc(/C=C/C(=O)Nc2cccnc2)o1,0.0,0.1,-7.0,0.3,13.7,nt
O=C(/C=C/c1cccs1)c1ccc([N+](=O)[O-])cc1,2.4,1.4,-1.0,-0.4,-8.6,nt
COc1ccc(C(=O)Nc2sc3c(c2C#N)CCN(C(C)=O)C3)cc1,42.0*,41.1,0.2,0.5,61.9*,>50
COc1ccc(-c2nnc(N(C)C(=O)C3CCCO3)s2)cc1 (centres undefined),4.1,1.8,-0.2,1.5,2.7,nt
CCCOc1ccc2c(=O)c(N3C(=O)c4ccccc4C3=O)c(C)oc2c1,2.4,-2.5,3.9,-0.9,-4.7,nt
CCOC(=O)C/C(=N\Nc1ncnc2ccccc12)c1ccccc1,23.1*,nt,-1.1,-0.2,nt,>50
O=C(COC(=O)CSCC(=O)N1CCCCC1)Nc1ccc(Cl)cc1,28.3*,-1.5,1.6,-0.1,4.4,>50
COC(=O)c1cc(S(=O)(=O)N2CCN(c3ccc(F)cc3)CC2)c[nH]1,5.1,nt,-1.7,0.2,nt,nt
Cc1ccc(-n2c(O)c(C=Nc3ccc4c(c3)OCO4)c3ccccc3c2=O)cc1C,19.4*,-1.8,-9.6,-0.6,-314.0,27.6*
CC(C)Sc1nnc(CNC(=O)C23CC4CC(CC(C4)C2)C3)n1C1CCCCC1,20.4*,-8.5,1.0,0.0,-6.1,>50
SMILES,RanGTP-Impb inh,Runt-CBFb FRET,MEX-5 binding,proKLK7 act,Runt-SMMHC FRET,YIC counter
O=C(Nc1ccccc1N1CCOCC1)c1ccc(N2CCOCC2)c([N+](=O)[O-])c1,2.1,-3.3,-0.6,0.0,0.7,nt
CC(C)c1ccc(NC(=O)Nc2nnc([C@H]3C[C@H](O)[C@@H](CO)O3)s2)cc1,nt,nt,nt,0.7,nt,nt
O=C(NCC1CCN(Cc2ccccc2Cl)CC1)Nc1ccccc1F,16.6*,nt,0.0,-0.3,nt,>50
Cc1ccc(/C=C/C(=O)Nc2cccc3ncccc23)o1,17.4*,8.8,-2.2,-0.5,66.5,>50
COc1ccc(NS(=O)(=O)c2ccc3nc(COc4ccc(C#N)cc4)[nH]c3c2)cc1,?,1.6,1.2,-0.4,3.4,nt
COc1ccccc1C#Cc1ccc2c(=O)c3ccccc3n(C)c2c1,39.9*,nt,0.0,-8.8,nt,0.721*
COc1ccc(CCNC(=O)c2cc3c(=O)n4cccc(C)c4nc3n(CCCN3CCOCC3)c2=N)cc1,39.4*,nt,?,0.1,nt,4.45*
COc1ccc(Oc2coc3cc(OC(=O)N4CCOCC4)ccc3c2=O)cc1,-0.7,0.1,-0.2,0.2,-5.2,nt
O=C(O)c1cc(S(=O)(=O)NCC2COc3ccccc3O2)ccc1Cl (centres undefined),nt,nt,nt,-0.3,nt,nt
CC(C)CCN(CCC(C)C)CC(O)Cn1c2ccccc2c(=O)c2ccccc21 (centres undefined),57.2*,107.1*,-1.7,6.7,82.5*,3.73*
COc1ccc(CNC(=O)C(C)Sc2nc3ccccc3c(=O)n2CCCN2CCOCC2)cc1 (centres undefined),0.3,-0.2,-1.8,-0.7,-2.3,nt
CCCCc1cc(-c2n[nH]c(=S)o2)c2ccccc2n1,20.1*,nt,1.4,0.3,nt,>50
C=CCNc1sc(C(=O)c2ccc(Br)s2)c(N)c1C#N,19.0*,-2.2,-13.4,-0.9,-23.9,5.57*
CCC(C)(C(=O)NC1CCCCC1)N(C(=O)CNC(=O)c1ccccc1)c1c(C)n(C)n(-c2ccccc2)c1=O (centres undefined),3.7,0.2,-0.8,0.1,-2.4,nt
COc1ccc(NC(=O)COc2coc(CN3CCCc4ccccc43)cc2=O)cc1,-0.8,nt,0.7,-0.3,nt,nt
Cc1sc2ncn(CC(=O)NCCCC(=O)N3CCN(Cc4ccc5c(c4)OCO5)CC3)c(=O)c2c1C,27.7*,-1.2,0.6,-0.1,0.5,>50
Cc1ccc(-n2c(=O)cc(N3CCC(C)CC3)[nH]c2=O)cc1,1.7,-0.5,-0.8,0.1,-0.3,nt
Cc1cccc(Nc2ncnc3nc[nH]c23)c1,?,0.3,15.5,0.3,1.7,nt
COc1ccc(-n2c(COc3ccc(Cl)cc3)nnc2SCC(=O)Nc2ccc3c(c2)OCO3)cc1,nt,nt,nt,0.5,nt,nt
